“And” between values parts separate entries of the source, which are not always exact repeats. Equal entries are not always repeated.
How the values were obtained:
Mus musculus [1] = species: Mus musculus; assay: Antitumor activity in CD-1 female mouse skin Papilloma assay; assay type: functional
Method in brief: (§1)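 CD-1 female mice. Initiation with DMBA (0.2 μmol in 0.2 mL acetone) on shaved dorsal skin. Promotion began 14 days later with TPA (10 nmol in acetone) twice weekly. Retinoid applied topically in 0.2 mL acetone to the same area. Dose-response used 137.7/135.7, 45.9, 15.3 or 5.1 nmol. Papillomas counted per mouse at day 83–89 after promotion start. Tumor-free mice also recorded. ED50 derived from the dose-response.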

[2] = molecular target: T1, Retinoic acid receptor alpha (Mus musculus) (UniProt P11416); assay: Inhibition of [3H]-retinoic acid binding to murine retinoic acid receptor RAR alpha; parameters: concentration or dose not given beside the values; conditions: concentration not given here
T1 sequence (whole entry): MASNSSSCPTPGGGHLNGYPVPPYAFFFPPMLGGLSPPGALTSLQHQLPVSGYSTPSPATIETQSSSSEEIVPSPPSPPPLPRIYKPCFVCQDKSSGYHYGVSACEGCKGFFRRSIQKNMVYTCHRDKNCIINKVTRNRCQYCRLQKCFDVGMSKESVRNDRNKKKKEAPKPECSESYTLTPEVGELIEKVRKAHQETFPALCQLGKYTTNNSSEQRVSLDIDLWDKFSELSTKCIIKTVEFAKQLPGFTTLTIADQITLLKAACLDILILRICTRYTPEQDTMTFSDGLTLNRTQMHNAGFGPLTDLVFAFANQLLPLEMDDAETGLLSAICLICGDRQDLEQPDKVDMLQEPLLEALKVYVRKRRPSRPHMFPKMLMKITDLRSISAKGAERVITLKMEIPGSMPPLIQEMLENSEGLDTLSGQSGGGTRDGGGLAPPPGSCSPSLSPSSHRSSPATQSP
Method in brief: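 RARα binding: inhibition of tritiated retinoic acid binding by a 200-fold molar excess of unlabeled retinoid, expressed as percent inhibition.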

Mus musculus [3] = species: Mus musculus; assay: Antitumor activity in CD-1 female mouse skin Papilloma assay at 15.3 nmol dose; assay type: functional; method in brief: as §1
Mus musculus [4] = species: Mus musculus; assay: Antitumor activity in CD-1 female mouse skin Papilloma assay at 45.9 nmol dose; assay type: functional; method in brief: as §1
Mus musculus [5] = species: Mus musculus; assay: Antitumor activity in CD-1 female mouse skin Papilloma assay at 5.1 nmol dose; assay type: functional; method in brief: as §1
Mus musculus [6] = species: Mus musculus; assay: Antitumor activity in CD-1 female mouse skin Papilloma assay at 135.7 nmol dose; assay type: functional; method in brief: as §1

Structure (SMILES) | inhibition [2] | ED50 (Mus musculus [1]) | also measured
CC(/C=C/C=C(\C)COc1c(Cl)cc(F)cc1Cl)=C\C(=O)O | – | > 100 nmol | –
COC(=O)/C=C(C)/C=C/C=C(\C)C(=O)Nc1ccc(C(C)(C)C)cc1C(C)(C)C | – | > 100 nmol | –
CC(/C=C/C=C(\C)COc1c(C)cc(C)cc1C)=C\C(=O)O | 30% | 60 nmol | –
CC(/C=C/C=C(\C)C(=O)Nc1c(C)cc(C)cc1C)=C\C(=O)O | – | > 100 nmol | –
CCOC(=O)/C=C(C)/C=C/C=C(C)/C=C/c1c(C)cc(OC)c(C)c1C [ETRETINATE] | – | 7.2 nmol | –
CC1=C(/C=C/C(C)=C/C=C/C(C)=C/C(=O)O)C(C)(C)CCC1 [TRETINOIN] | – | 5.2 nmol | Control (Mus musculus [3]): 8%
COc1cc(NC(=O)/C(C)=C/C=C/C(C)=C/C(=O)O)cc(OC)c1 | – | > 45.9 nmol | –

The next lines start with results.

inhibition [2] | Structure (SMILES) | ED50 (Mus musculus [1]) | also measured
5% | CC(/C=C/C=C(\C)COc1ccc(C(C)(C)C)cc1C(C)(C)C)=C\C(=O)O | > 45.9 nmol | –
0% | CC(/C=C/C=C(\C)C(=O)Nc1ccc(C(C)(C)C)cc1C(C)(C)C)=C\C(=O)O | > 100 nmol | –
0% | CC(/C=C/C=C(\C)COc1ccc(F)cc1C)=C\C(=O)O | 45.9 nmol | –
30% | CC(/C=C/C=C(\C)COc1cc(C)cc(C)c1C)=C\C(=O)O | 27 nmol | Control (Mus musculus [4]): 36%; No. of tumors/mouse (Mus musculus [4]): 15 and 5; Control (Mus musculus [5]): 89%; No. of tumors/mouse (Mus musculus [5]): 29 and 12.4; Control (Mus musculus [6]): 10%; Control (Mus musculus [3]): 66%; No. of tumors/mouse (Mus musculus [3]): 22 and 9.2
15% | CC(/C=C/C=C(\C)C(=O)Nc1c(C)cc(C(C)(C)C)cc1C(C)(C)C)=C\C(=O)O | – | –
25% | COc1ccc(OC/C(C)=C/C=C/C(C)=C/C(=O)O)c(C(C)(C)C)c1 | > 100 nmol | –

From ChEMBL document CHEMBL1145036, “Inhibition of papilloma formation by analogues of 7,8-dihydroretinoic acid” (2003)
